Data: ChEMBL document CHEMBL1152987, “Emergence of the quinolone resistance-mediating gene aac(6')-Ib-cr in extended-spectrum-beta-lactamase-producing Klebsiella isolates collected in Slovenia between 2000 and 2005” (2007)

Legend:
Format in all cases: functional
[1] = tested on: Klebsiella; experiment: Antimicrobial activity against extended-spectrum-beta-lactamase-producing Klebsiella transconjugant TK7 isolate expressing quinolone resistance-mediating gene aac(6')-Ib-cr by Etest
In short: (§1)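 Transconjugants came from broth-free matings of Klebsiella donors with E. coli J53 Azr on brain heart infusion agar. Selection was for 24 h at 37°C on LB agar with sodium azide 150 μg/ml plus ampicillin 100, tetracycline 10, trimethoprim 25 or chloramphenicol 30 μg/ml, then replica plating ± ciprofloxacin 0.01 μg/ml. MICs were read by Etest per the manufacturer's instructions.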

[2] = tested on: Klebsiella; experiment: Antimicrobial activity against extended-spectrum-beta-lactamase-producing Klebsiella transconjugant TK4 isolate expressing quinolone resistance-mediating gene aac(6')-Ib-cr by Etest; in short: as §1
[3] = tested on: Klebsiella; experiment: Antimicrobial activity against extended-spectrum-beta-lactamase-producing Klebsiella transconjugant TK19 isolate expressing quinolone resistance-mediating gene aac(6')-Ib-cr by Etest; in short: as §1
[4] = tested on: Klebsiella; experiment: Antimicrobial activity against extended-spectrum-beta-lactamase-producing Klebsiella transconjugant TK22 isolate expressing quinolone resistance-mediating gene aac(6')-Ib-cr by Etest; in short: as §1
[5] = tested on: Klebsiella; experiment: Antimicrobial activity against extended-spectrum-beta-lactamase-producing Klebsiella transconjugant TK5 isolate expressing quinolone resistance-mediating gene aac(6')-Ib-cr by Etest; in short: as §1
[6] = tested on: Klebsiella; experiment: Antimicrobial activity against extended-spectrum-beta-lactamase-producing Klebsiella transconjugant TK6 isolate expressing quinolone resistance-mediating gene aac(6')-Ib-cr by Etest; in short: as §1
[7] = tested on: Klebsiella; experiment: Antimicrobial activity against extended-spectrum-beta-lactamase-producing Klebsiella transconjugant TK16 isolate expressing quinolone resistance-mediating gene aac(6')-Ib-cr by Etest; in short: as §1
[8] = tested on: Klebsiella; experiment: Antimicrobial activity against extended-spectrum-beta-lactamase-producing Klebsiella transconjugant TK14 isolate expressing quinolone resistance-mediating gene aac(6')-Ib-cr by Etest; in short: as §1
[9] = tested on: Klebsiella; experiment: Antimicrobial activity against extended-spectrum-beta-lactamase-producing Klebsiella transconjugant TK11 isolate expressing quinolone resistance-mediating gene aac(6')-Ib-cr by Etest; in short: as §1
[10] = tested on: Klebsiella; experiment: Antimicrobial activity against extended-spectrum-beta-lactamase-producing Klebsiella transconjugant TK10 isolate expressing quinolone resistance-mediating gene aac(6')-Ib-cr by Etest; in short: as §1
[11] = tested on: Klebsiella; experiment: Antimicrobial activity against extended-spectrum-beta-lactamase-producing Klebsiella transconjugant TK13 isolate expressing quinolone resistance-mediating gene aac(6')-Ib-cr by Etest; in short: as §1
[12] = tested on: Klebsiella; experiment: Antimicrobial activity against extended-spectrum-beta-lactamase-producing Klebsiella transconjugant TK21 isolate expressing quinolone resistance-mediating gene aac(6')-Ib-cr by Etest; in short: as §1
[13] = tested on: Klebsiella; experiment: Antimicrobial activity against extended-spectrum-beta-lactamase-producing Klebsiella transconjugant TK1 isolate expressing quinolone resistance-mediating gene aac(6')-Ib-cr by Etest; in short: as §1
[14] = tested on: Klebsiella; experiment: Antimicrobial activity against extended-spectrum-beta-lactamase-producing Klebsiella transconjugant TK18 isolate expressing quinolone resistance-mediating gene aac(6')-Ib-cr by Etest; in short: as §1
[15] = tested on: Klebsiella; experiment: Antimicrobial activity against extended-spectrum-beta-lactamase-producing Klebsiella transconjugant TK25 isolate expressing quinolone resistance-mediating gene aac(6')-Ib-cr by Etest; in short: as §1
[16] = tested on: Klebsiella; experiment: Antimicrobial activity against extended-spectrum-beta-lactamase-producing Klebsiella transconjugant TK9 isolate expressing quinolone resistance-mediating gene aac(6')-Ib-cr by Etest; in short: as §1
[17] = tested on: Klebsiella; experiment: Antimicrobial activity against extended-spectrum-beta-lactamase-producing Klebsiella transconjugant TK3 isolate expressing quinolone resistance-mediating gene aac(6')-Ib-cr by Etest; in short: as §1
[18] = tested on: Klebsiella; experiment: Antimicrobial activity against extended-spectrum-beta-lactamase-producing Klebsiella transconjugant TK17 isolate expressing quinolone resistance-mediating gene aac(6')-Ib-cr by Etest; in short: as §1
[19] = tested on: Klebsiella; experiment: Antimicrobial activity against extended-spectrum-beta-lactamase-producing Klebsiella transconjugant TK15 isolate expressing quinolone resistance-mediating gene aac(6')-Ib-cr by Etest; in short: as §1
[20] = tested on: Klebsiella; experiment: Antimicrobial activity against extended-spectrum-beta-lactamase-producing Klebsiella transconjugant TK23 isolate expressing quinolone resistance-mediating gene aac(6')-Ib-cr by Etest; in short: as §1
[21] = tested on: Klebsiella; experiment: Antimicrobial activity against extended-spectrum-beta-lactamase-producing Klebsiella transconjugant TK12 isolate expressing quinolone resistance-mediating gene aac(6')-Ib-cr by Etest; in short: as §1
[22] = tested on: Klebsiella; experiment: Antimicrobial activity against extended-spectrum-beta-lactamase-producing Klebsiella transconjugant TK8 isolate expressing quinolone resistance-mediating gene aac(6')-Ib-cr by Etest; in short: as §1
[23] = tested on: Klebsiella; experiment: Antimicrobial activity against extended-spectrum-beta-lactamase-producing Klebsiella transconjugant TK24 isolate expressing quinolone resistance-mediating gene aac(6')-Ib-cr by Etest; in short: as §1
[24] = tested on: Klebsiella; experiment: Antimicrobial activity against extended-spectrum-beta-lactamase-producing Klebsiella transconjugant TK20 isolate expressing quinolone resistance-mediating gene aac(6')-Ib-cr by Etest; in short: as §1
[25] = tested on: Klebsiella; experiment: Antimicrobial activity against extended-spectrum-beta-lactamase-producing Klebsiella transconjugant TK2 isolate expressing quinolone resistance-mediating gene aac(6')-Ib-cr by Etest; in short: as §1

Measured: MIC

O=C(O)c1cn(C2CC2)c2cc(N3CCNCC3)c(F)cc2c1=O [CIPROFLOXACIN]
0.125 mg/L: all assays above
